Reference: ChEMBL document CHEMBL2046297, “Synthesis and evaluation of substituted dibenzo[c,e]azepine-5-ones as P-glycoprotein-mediated multidrug resistance reversal agents” (Bioorg Med Chem Lett, 2012)
Calls of active or inactive are those of the source. No cut-off for these calls is given here.

Columns and labels:
K562/A02 [1] = assay: Inhibition of Pgp-mediated adriamycin efflux in multidrug-resistance human K562/A02 cells assessed as increase in intracellular accumulation of adriamycin after 60 mins by FACS flow cytometry; assay type: cell-based
In short: (§1)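 K562/A02 cells were incubated with 0.5 µM Rh123 or 0.5 µM ADR, with or without 0.33, 3.3 or 10 µM compound, at 37 °C for 30 min. K562 cells received dye only. Cells were washed twice in PBS, resuspended in medium and left 60 min at 37 °C for efflux. Read-out was fluorescence microscopy or flow cytometry (ex/em 488/520 nm Rh123; 488/570 nm ADR). Vehicle was 0.1% DMSO.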

K562/A02 [2] = assay: Survival of human K562/A02 cells in presence of adriamycin at 5 uM after 72 hrs by MTS assay
K562 [3] = assay: Potentiation of adriamycin-induced cytotoxicity in human K562 cells after 72 hrs by MTS assay; assay type: functional, cell-based
In short: (§2)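 Chemosensitization was tested by co-treating K562/A02 cells with 2 µM ADR or K562 cells with 0.04 µM ADR, plus compound at 2.5, 5 or 10 µM, for 72 h. Survival was read by MTS and compared with ADR alone. VRP served as positive control.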

K562/A02 [4] = assay: Inhibition of Pgp-mediated rhodamine-123 efflux in multidrug-resistance human K562/A02 cells assessed as increase in intracellular accumulation of rhodamine-123 after 60 mins by fluorescence microscopic analysis; assay type: cell-based; in short: as §1
K562/A02 [5] = assay: Survival of human K562/A02 cells in presence of adriamycin at 10 uM after 72 hrs by MTS assay
K562/A02 [6] = assay: Inhibition of Pgp-mediated multidrug-resistance in human K562/A02 cells assessed as potentiation of adriamycin-induced cytotoxicity after 72 hrs by MTS assay; assay type: cell-based; in short: as §2
[7] = molecular target: ATP-dependent translocase ABCB1 (Homo sapiens, UniProt P08183); assay: Inhibition of P-glycoprotein-mediated rhodamine 123 uptake expressed in multidrug-resistant human K562/A02 cells assessed as fluorescence activity ratio at 10 uM after 72 hrs by flow cytometry relative to untreated control; assay type: cell-based; conditions: k562/a02, 72 h
ATP-dependent translocase ABCB1, sequence (P08183 whole entry): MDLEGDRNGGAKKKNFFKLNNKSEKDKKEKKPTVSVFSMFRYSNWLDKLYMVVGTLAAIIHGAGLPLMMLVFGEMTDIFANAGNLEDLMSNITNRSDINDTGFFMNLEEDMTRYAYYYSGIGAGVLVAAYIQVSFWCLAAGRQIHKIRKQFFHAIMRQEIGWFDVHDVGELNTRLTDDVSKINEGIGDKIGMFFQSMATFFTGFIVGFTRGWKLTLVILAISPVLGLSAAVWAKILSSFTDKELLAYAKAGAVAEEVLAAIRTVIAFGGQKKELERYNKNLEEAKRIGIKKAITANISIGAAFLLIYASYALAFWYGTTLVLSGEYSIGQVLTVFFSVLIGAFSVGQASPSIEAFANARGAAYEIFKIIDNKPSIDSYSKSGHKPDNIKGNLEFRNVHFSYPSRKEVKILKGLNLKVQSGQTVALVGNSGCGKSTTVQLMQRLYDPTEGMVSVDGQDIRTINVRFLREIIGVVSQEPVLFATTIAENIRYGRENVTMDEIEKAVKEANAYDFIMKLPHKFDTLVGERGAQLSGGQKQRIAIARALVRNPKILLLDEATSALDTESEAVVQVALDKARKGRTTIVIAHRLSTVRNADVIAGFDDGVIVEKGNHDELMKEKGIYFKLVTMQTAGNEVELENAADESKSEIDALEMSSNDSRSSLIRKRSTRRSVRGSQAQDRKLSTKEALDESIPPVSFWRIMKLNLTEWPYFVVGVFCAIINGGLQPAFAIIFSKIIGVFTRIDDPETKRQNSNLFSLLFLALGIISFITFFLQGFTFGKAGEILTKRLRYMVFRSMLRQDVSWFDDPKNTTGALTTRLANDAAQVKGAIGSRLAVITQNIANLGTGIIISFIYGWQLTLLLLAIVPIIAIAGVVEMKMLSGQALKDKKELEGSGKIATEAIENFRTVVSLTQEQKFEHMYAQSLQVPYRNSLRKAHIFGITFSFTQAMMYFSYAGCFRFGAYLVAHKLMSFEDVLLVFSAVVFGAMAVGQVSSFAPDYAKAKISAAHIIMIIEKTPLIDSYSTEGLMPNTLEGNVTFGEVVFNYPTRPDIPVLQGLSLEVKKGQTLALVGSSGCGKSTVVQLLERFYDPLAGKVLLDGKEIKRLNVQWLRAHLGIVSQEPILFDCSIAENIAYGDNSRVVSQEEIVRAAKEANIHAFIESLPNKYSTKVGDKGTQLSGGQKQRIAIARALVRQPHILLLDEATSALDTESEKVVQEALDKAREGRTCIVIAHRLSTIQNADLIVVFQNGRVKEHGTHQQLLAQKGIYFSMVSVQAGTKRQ
In short: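 Rh123 accumulation in P-gp-overexpressing K562/A02 cells with compound at 10 µM. FAR is the ratio of mean Rh123 fluorescence intensity in treated versus untreated cells. VRP served as positive control.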

K562/A02 [8] = assay: Survival of human K562/A02 cells in presence of adriamycin at 2.5 uM after 72 hrs by MTS assay
[9] = Antiproliferative activity against multidrug-resistant human K562/A02 cells overexpressing p-glycoprotein after 72 hrs by MTS assay; assay type: functional, cell-based; conditions: K562/A02, 72 h
In short: (§3)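 Growth inhibition of parental K562 and drug-resistant K562/A02 leukemia cells, measured by MTS after 72 h exposure. IC50 is the concentration giving a 50% drop in cell growth. Values are means of three experiments. ADR served as positive control.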

K562 [10] = assay: Antiproliferative activity against human K562 cells after 72 hrs by MTS assay; assay type: functional, cell-based; conditions: K562, 72 h; in short: as §3

Ratio [7] | IC50 (K562 [10]) [µM] | Compound | inhibition (K562/A02 [1]) | survival rate (K562/A02 [2]) [%] | Activity (K562 [3]) | inhibition (K562/A02 [4]) | survival rate (K562/A02 [5]) [%] | inhibition (K562/A02 [6]) | survival rate (K562/A02 [8]) [%] | IC50 [9] [µM]
14.11 | 49.2 | COc1cc2c(c3c1OCO3)-c1c(cc(OC)c3c1OCO3)C(=O)N(CCN1CCN(Cc3ccccc3)CC1)C2 | Dose-dependent effect | 19.9 | inactive | Dose-dependent effect | 7.5 | Dose-dependent effect | 33.9 | 56.3
1.03 | > 100 | COc1cc2c(c3c1OCO3)-c1c(cc(OC)c3c1OCO3)C(=O)N(CCN1CCN(C)CC1)C2 |  |  |  |  |  |  |  | > 100
2.84 | > 100 | CCCN(CCC)CCN1Cc2cc(OC)c3c(c2-c2c(cc(OC)c4c2OCO4)C1=O)OCO3 |  |  |  |  |  |  |  | > 100
3.23 | > 100 | COc1cc2c(c3c1OCO3)-c1c(cc(OC)c3c1OCO3)C(=O)N(CCN1CCOCC1)C2 |  |  |  |  |  |  |  | > 100
4.16 |  | COc1ccc(CCN(C)CCCC(C#N)(c2ccc(OC)c(OC)c2)C(C)C)cc1OC (configuration not stated) [VERAPAMIL] |  |  |  |  |  |  |  | 
2.57 | 62.4 | CCN(CC)CCN1Cc2cc(OC)c3c(c2-c2c(cc(OC)c4c2OCO4)C1=O)OCO3 |  |  |  |  |  |  |  | 94.8
3.46 | 90 | COc1cc2c(c3c1OCO3)-c1c(cc(OC)c3c1OCO3)C(=O)N(CCN1CCCCC1)C2 |  |  |  |  |  |  |  | 91.1
1.44 | > 100 | COc1cc2c(c3c1OCO3)-c1c(cc(OC)c3c1OCO3)C(=O)N(CCN(C)C)C2 |  |  |  |  |  |  |  | > 100
1.65 | > 100 | COc1cc2c(c3c1OCO3)-c1c(cc(OC)c3c1OCO3)C(=O)N(CCN1CCCC1)C2 |  |  |  |  |  |  |  | > 100
